An excerpt weighted towards active compounds, which were near 11% of everything screened.
M1 antagonist – antagonists of rat M1 muscarinic receptor | B-score at 10 µM | AID 628 | CHO-M1 cells, Fluo-4 calcium, ACh EC80 antagonist mode; hits give low values | 64,000 compounds, 3.4% hits;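 active = calcium fluorescence response, raw or row-and-column corrected B-score, differing from the plate sample mean either way at a set confidence level, mostly lower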
S1P3 ag – agonists of human S1P3 receptor | Q99500 | 60,000 compounds, 0.1% hits | S1P3 NFAT-BLA reporter cells, agonism, FRET ratio; relative to 1 µM S1P, basal subtracted | activation, % at 4.5 µM | AID 373;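 active = activation above the screen-wide mean plus 3 SD, cut at about 4.5% in these data, passing the limit was not always enough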
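Material: Human S1P3 NFAT-BLA reporter CHO cells | Incubation: Overnight plating, 4 h compound 37 °C, 2 h substrate RT | Signal: FRET β-lactamase substrate fluorescence, excitation 405 nm, 460/535 nm emission ratio, background-subtracted | Compound: 4.5 µM final, single dose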
M1 agonist – agonists of M1 muscarinic receptor. B-score at 10 µM. CHO-M1 cells, Fluo-4 calcium fluorescence, agonist mode; hits give high values. 64,000 compounds, 3% hits;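 active = fluorescence rise, raw or as B-score row- and column-corrected plate score, outside the 99.7% band of its plate's samples, either direction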
D1 mod – D1 dopamine receptor (human) allosteric modulation; B-score at 10 µM; HEK293 D1, CRE-luciferase, dopamine EC30 potentiation; actives deviate in either direction; 58,000 compounds, 5.9% hits;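 active = luminescence count or its row- and column-corrected plate score outside the 99.7% band of the plate's sample wells, on either side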
Target sequence (P21728 whole entry, looked up): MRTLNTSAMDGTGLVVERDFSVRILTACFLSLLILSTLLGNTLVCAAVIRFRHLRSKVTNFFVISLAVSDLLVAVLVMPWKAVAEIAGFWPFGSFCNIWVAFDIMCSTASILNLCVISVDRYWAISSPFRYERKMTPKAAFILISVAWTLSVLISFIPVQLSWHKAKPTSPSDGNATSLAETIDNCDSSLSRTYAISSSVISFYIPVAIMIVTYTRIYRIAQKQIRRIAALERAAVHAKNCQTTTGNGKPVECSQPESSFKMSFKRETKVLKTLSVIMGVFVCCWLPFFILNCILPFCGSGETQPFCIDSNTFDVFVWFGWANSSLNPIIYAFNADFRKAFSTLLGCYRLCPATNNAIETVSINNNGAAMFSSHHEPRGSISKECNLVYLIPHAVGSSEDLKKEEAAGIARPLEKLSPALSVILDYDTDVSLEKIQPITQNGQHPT
S1P1 ag-PAM – agonists and agonism potentiators of human S1P1 receptor. S1P1 CRE-bla cells, forskolin, beta-lactamase FRET, potentiator mode; S1P1 agonist co-added at EC20, 2 nM; 100% = saturating reference agonist, 0% = basal. 56,000 compounds, 0.57% hits. AID 449. P21453. activation, % at 9.5 µM;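 active = activation above a cutoff set at the mean activation of all tested compounds plus 3 SD, cut at about 54% in these data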;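 also: forskolin at 4 µM as EC80 and the EC20 agonist is SEW2871; 100% = SEW2871 at its EC100 plus forskolin at EC80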
D1 mod confirm – confirmation of human D1 dopamine receptor allosteric modulators; shares compounds with D1 mod; HEK293 D1 CRE-luciferase, dopamine EC30 potentiation; hits give high values; luminescence at 10 µM; 2,200 compounds, 88% hits;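 active = luminescence in either of two replicates above the same-plate mean plus 3 SD of the low-dose dopamine control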
D1 ag no DA – D1 (human) signaling in absence of dopamine. luminescence at 10 µM. shares compounds with D1 mod. HEK293 D1 CRE-luciferase, luminescence, no dopamine; hits give high values. 1,900 compounds, 0.8% hits; in the data active = luminescence above about 3900
Isoprot counter – counter-screen for D1 modulators: isoproterenol response in HEK293 cells. shares compounds with D1 mod. HEK293 D1 CRE-luciferase, isoproterenol EC30 counter-screen. calls only at 10 µM. 2,200 compounds, 63% hits. AID 647;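 active = luminescence in either replicate above plate mean of wells with a partly effective reference agonist dose plus 3 SD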;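 also: isoproterenol raises cAMP through native beta-adrenoceptor Gs so signal bypasses D1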
An asterisk follows results filed as active; i = inactive; x = not tested or not shown; + = active, no number.

SMILES | M1 antagonist | S1P3 ag | M1 agonist | D1 mod | S1P1 ag-PAM | D1 mod confirm | D1 ag no DA | Isoprot counter
COc1ccc(S(=O)(=O)N2CCCC(C(=O)N3CCOCC3)C2)cc1C (stereo not given) | 0.34 | 0 | 0.1 | -0.31 | 1 | x | x | x
CCOc1ccc(NC(=O)CN(C)c2nnnn2-c2ccccc2)cc1OCC | 1.1 | x | -1.1 | x | x | x | x | x
O=C(CSc1nc2c(c(=O)[nH]1)CCCC2)Nc1ccc(Cl)cc1F | 0.49 | 0 | 2.2 | -0.7 | -8 | x | x | x
c1ccc(OCc2nnc3sc(-c4cccs4)nn23)cc1 | -0.036 | -1 | -0.22 | 6.4* | 12 | 15144* | 1772 | +
CCC(C)n1c(-c2cccs2)nc2nc3ccccc3nc21 (stereo not given) | 0.0012 | 0 | 0.039 | 10* | -32 | 15740* | 1736 | +
COCCNc1oc(-c2ccc(C)cc2)nc1C#N | 0.28 | -2 | -0.29 | 5.1* | 6 | 5796* | 1872 | i
Cc1cccc(C)c1OCC(=O)Nn1c(C)nc2ccccc2c1=O | -0.064 | 0 | -0.2 | x | 15 | x | x | x
CCOc1ccc(Br)cc1-c1noc(-c2cccs2)n1 | 0.095 | 0 | -1.3 | 6.7* | x | 22604* | 1692 | +
COc1ccc(NS(=O)(=O)c2ccc3c(c2)CCC(=O)N3)c(OC)c1 | -0.43 | 0 | -0.32 | -0.79 | 9 | x | x | x
COC(=O)C1=C(C)Nc2ccc(C)cc2S1 | 0.14 | 0 | 0.64 | 8.7* | -10 | 11576* | 1468 | +
Cc1cc2cc(CN(CCN3CCOCC3)C(=O)Nc3ccccc3F)c(=O)[nH]c2cc1C | 0.59 | 0 | 1.2 | 2.7* | -48 | 5960* | 1568 | i
CCC(C)C(NS(=O)(=O)c1ccc(C)cc1)C(=O)NCCN1CCOCC1 (stereo not given) | x | 0 | x | x | 2 | x | x | x
CCOC(=O)c1c(/N=C/N(C)C)sc(C(=O)OC)c1C | 0.37 | x | -0.33 | 3.7* | x | 8988* | x | +
CNc1nc(C)c(C(=O)OCC(=O)OC)s1 | x | 0 | x | 9.4* | -24 | 13828* | 1716 | i
CCOC(=O)c1cnn(-c2nc(C)cc(C)n2)c1N | -0.0019 | 1 | 0.15 | x | 14 | x | x | x
COC(=O)CSc1ncnc2c1sc1nc(-c3ccco3)c3c(c12)CC(C)(C)OC3 | 0.67 | 11 | -0.29 | x | 9 | x | x | x
CCOC(=O)c1c(CN2CCN(C)CC2)oc2ccc(O)cc12 | -1 | 0 | 0.076 | -0.15 | -19 | x | x | x
c1ccc2c(c1)CCN(c1ncnc3nc[nH]c13)C2 | -0.0016 | 0 | -1.4 | -1.2 | -5 | x | x | x
c1coc(-c2nn3c(-c4ccco4)nnc3s2)c1 | 1.4 | 0 | 1.6 | 2.8* | -16 | 12468* | 1852 | +
CCOc1ccccc1NC(=O)CN(C)S(=O)(=O)c1ccc(OC)c(C)c1 | 0.42 | 0 | 1.8 | 0.89 | x | x | x | x
O=C(CC(=O)Nc1ccccn1)Nc1ccccn1 | 0.075 | -1 | 0.053 | 0.1 | -7 | x | x | x
CCOC(=O)c1cccc(NC(=O)c2cc3sccc3n2C)c1 | 0.0054 | 0 | 2.8 | -0.79 | 24 | x | x | x
CCOc1ccccc1NC(=O)CCSc1nc2n[nH]c(C)c2c(=N)n1-c1ccccc1Cl | -0.87 | x | 1.6 | 3.8* | x | 11132* | 1584 | +
CC1(C)Cc2c(C#N)c(N3CCCC3)nc(-c3ccco3)c2CO1 | -0.0047 | 2 | -0.049 | 5.3* | -82 | 9980* | 1576 | i
Cc1sc2ncnc(SC(C)C#N)c2c1C (stereo not given) | 0.049 | -1 | 0.014 | 4.9* | -21 | 6756 | 1584 | i
SMILES | M1 antagonist | S1P3 ag | M1 agonist | D1 mod | S1P1 ag-PAM | D1 mod confirm | D1 ag no DA | Isoprot counter
COc1ccc(C(=O)Nc2c(N)nc(SCC(=O)N3CCCCCC3)[nH]c2=O)cc1OC | 1.2 | -1 | 0.7 | 0.054 | -15 | x | x | x
CSC1=NCCN1C(=O)Cc1cccs1 | -0.9 | 0 | 0.15 | 9.8* | -5 | 7652* | 1576 | i
Cc1cc(C(=O)O)c(CCCN)s1 | 0.28 | 0 | -0.3 | -0.59 | -17 | x | x | x
O=C(CSc1nnc(C23CC4CC(CC(C4)C2)C3)o1)Nc1ccc(N2CCOCC2)c(Cl)c1 | 0.41 | 0 | -0.015 | 0.19 | -19 | x | x | x
CCOc1ccc(CCNC(=O)CCN2C(=O)COc3ccccc32)cc1OCC | -0.013 | -1 | 0.21 | 2.7* | -8 | 9680* | 1836 | +
CCCCN(CC)C(=O)c1ccc(Cl)c(Cl)c1 | -0.83 | 0 | 1.6 | 3.8* | x | 7124* | 1704 | i
CCOC(=O)C1=C(CSc2nc(C)ccc2C#N)OC(N)=C(C#N)C1c1cccc(OC)c1OC (stereo not given) | -0.015 | -1 | -0.069 | 1.4 | -2 | x | x | x
Cc1cc(-c2ccccc2)c(C#N)c(SCC(N)=O)n1 | 0.96 | -1 | 0.011 | 5* | -6 | 8124* | 1568 | i
CCC(C)(C)n1c(=O)[nH]c2c(c1=O)CCC2 | 0.33 | 0 | -0.33 | 4.3* | -30 | 6624 | 1544 | i
C/C(Cl)=C\Cn1c(N2CCCC2)nc2c1c(=O)[nH]c(=O)n2C | 0.26 | 0 | -0.29 | 11* | -19 | 16008* | 2192 | +
CC1(C)CC(=O)C=C(Nc2ccccc2F)C1 | 0.11 | 0 | 0.19 | -0.11 | -10 | x | x | x
C=CCn1c(SCC(=O)Nc2ccc3c(c2)OCO3)nnc1-c1cc(Br)ccc1O | -0.025 | 0 | 1.4 | -0.35 | x | x | x | x
COc1ccc(C2CC(=O)C(C=NCCN3CCOCC3)=C(O)C2)cc1 (stereo not given) | 0.15 | -2 | 0.7 | -0.21 | -17 | x | x | x
CCOCCn1c(SCc2ccccc2)nc2c1c(=O)[nH]c(=O)n2C | -0.27 | 0 | 0.15 | 0.26 | -7 | x | x | x
CC(C)(C)n1ncc2c(=O)n(Cc3c(F)cccc3Cl)cnc21 | -0.19 | -1 | -0.0054 | 6* | -30 | 9180* | 784 | +
COc1ccc(NC(=O)CSc2nc3ccccc3c(=O)n2-c2ccc3c(c2)OCO3)c(OC)c1 | -0.89 | 1 | -0.34 | 3.9* | 17 | 8076* | 1568 | +
CCc1nnc(NC(=O)CSc2ncc(-c3ccccc3)n2CC)s1 | -0.057 | 0 | 0.57 | 3.5* | 6 | 8216* | 1656 | i
Cn1c(C(=O)N2CCN(C(=O)c3ccco3)CC2)cc2c(=O)n3ccccc3nc21 | -0.34 | -1 | 0.24 | -0.13 | -45 | x | x | x
c1ccn(-c2ncnc3sc4c(c23)CCCC4)c1 | 0.27 | -1 | 0.76 | 7.6* | -13 | 13568* | x | +

Screening data: PubChem, several laboratories
